# Reference: PubChem BioAssay AID488779 (The Scripps Research Institute Molecular Screening Center, 2010)
# Active and inactive are the calls of the source.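 How the source made its calls: active means SF-1 luciferase reporter signal in cells inhibited by more than 25%; inactive means the rest.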
# Target: Steroidogenic factor 1 (Homo sapiens) (UniProt Q13285)
# Test: SF-1 inhibition in luciferase reporter cells, confirmation, selectivity assay for LRH1 inverse agonist project, cell-based, luminescence, powder samples, single concentration (AID 488779)
# Conditions: HEK293T SF-1 5xSFRE luciferase reporter, 20 h; at 5 µM; active compounds read high
# Summary of the method: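 Assay system: HEK293T cells with SF-1 and SFRE-luciferase reporter | Measure: Percent inhibition of luminescence from average fold change versus DMSO-treated cells | Replication: Triplicate wells per compound, averaged | Incubation: 20 h compound exposure | Detection: Luminescent luciferase readout | Compound: Single nominal dose of 5 µM test compound | Controls: DMSO-treated cells as vehicle reference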
# Sequence of Steroidogenic factor 1 (Homo sapiens) (Q13285 whole entry, looked up): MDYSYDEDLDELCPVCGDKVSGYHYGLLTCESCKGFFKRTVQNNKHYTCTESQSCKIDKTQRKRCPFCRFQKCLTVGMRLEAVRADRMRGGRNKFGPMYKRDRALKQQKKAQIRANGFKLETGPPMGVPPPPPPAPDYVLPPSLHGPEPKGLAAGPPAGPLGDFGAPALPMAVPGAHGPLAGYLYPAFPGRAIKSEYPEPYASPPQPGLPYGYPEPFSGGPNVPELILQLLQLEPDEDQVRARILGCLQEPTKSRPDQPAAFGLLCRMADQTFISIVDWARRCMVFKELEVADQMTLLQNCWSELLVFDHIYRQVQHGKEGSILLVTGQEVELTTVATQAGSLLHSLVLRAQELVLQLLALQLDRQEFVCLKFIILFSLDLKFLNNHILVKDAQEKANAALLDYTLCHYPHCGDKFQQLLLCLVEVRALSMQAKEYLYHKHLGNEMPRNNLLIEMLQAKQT
row,inhibition,Compound
1,-81% (inactive),CCn1c(=O)cc(N2CCN(c3cccc(C(F)(F)F)c3)CC2)[nH]c1=O
2,7% (inactive),CCn1c(=O)cc(N2CCN(c3ccccc3)CC2)[nH]c1=O
3,3% (inactive),O=c1cc(N2CCN(c3cccc(C(F)(F)F)c3)CC2)n(Cc2ccccc2)c(=O)n1C1CCCCC1
4,2% (inactive),O=c1cc(N2CCN(c3cccc(Cl)c3)CC2)[nH]c(=O)[nH]1
5,-2% (inactive),Cn1c(=O)cc(N2CCN(c3ccc(F)cc3)CC2)[nH]c1=O
6,23% (inactive),O=c1cc(N2CCc3ccccc32)[nH]c(=O)n1C1CCCCC1
7,-4% (inactive),Cc1cc(C)cc(N2CCN(c3cc(=O)n(C4CCCCC4)c(=O)[nH]3)CC2)c1
8,-19% (inactive),O=c1cc(N2CCN(c3ccccc3Cl)CC2)[nH]c(=O)n1C1CCCCC1
9,-18% (inactive),O=c1cc(N2CCN(c3ccccc3)CC2)[nH]c(=O)n1Cc1ccc(F)cc1
10,-7% (inactive),O=c1cc(N2CCN(c3ccccn3)CC2)[nH]c(=O)n1C1CCCCC1
11,-8% (inactive),O=c1cc(N2CCN(C(c3ccccc3)c3ccccc3)CC2)[nH]c(=O)n1C1CCCCC1
12,-10% (inactive),CCn1c(=O)cc(N2CCN(c3cccc(Cl)c3)CC2)[nH]c1=O
13,-83% (inactive),O=c1cc(N2CCN(c3cc(C(F)(F)F)ccn3)CC2)[nH]c(=O)n1C1CCCCC1
14,0% (inactive),O=c1cc(N2CCOCC2)[nH]c(=O)n1C1CCCCC1
15,7% (inactive),Cc1ccc(C)n1CCN1CCN(c2cc(=O)n(C3CCCCC3)c(=O)[nH]2)CC1
16,5% (inactive),O=c1cc(N2CCCC2)[nH]c(=O)n1C1CCCCC1
17,5% (inactive),O=c1cc(N2CCN(c3ncccc3C(F)(F)F)CC2)[nH]c(=O)n1C1CCCCC1
18,13% (inactive),O=c1cc(N2CCN(c3ncccc3Cl)CC2)[nH]c(=O)n1C1CCCCC1

row,inhibition,Compound
1,-2% (inactive),O=c1cc(N2CCN(c3ccc(F)cc3)CC2)[nH]c(=O)n1C1CCCCC1
2,-12% (inactive),Cc1ccc(Cl)cc1N1CCN(c2cc(=O)n(C3CCCCC3)c(=O)[nH]2)CC1
3,30%,CCn1c(=O)cc(N2CCN(C(=O)c3ccco3)CC2)[nH]c1=O
4,1% (inactive),O=c1cc(N2CCN(c3cccc(C(F)(F)F)c3)CC2)[nH]c(=O)n1Cc1ccccc1
5,9% (inactive),O=c1cc(N2CCN(CCN3CCOCC3)CC2)[nH]c(=O)n1C1CCCCC1
6,2% (inactive),O=C(c1ccccc1)N1CCN(c2cc(=O)n(C3CCCCC3)c(=O)[nH]2)CC1
7,-3% (inactive),O=c1cc(N2CCN(c3cccc(Cl)n3)CC2)[nH]c(=O)n1C1CCCCC1
8,-3% (inactive),O=c1cc(N2CCN(c3cccc(C(F)(F)F)c3)CC2)[nH]c(=O)n1-c1ccccc1
9,9% (inactive),O=c1cc(N2CCN(c3cccc(C(F)(F)F)n3)CC2)[nH]c(=O)n1C1CCCCC1
10,1% (inactive),O=c1cc(N2CCN(c3ccc(C(F)(F)F)cc3)CC2)[nH]c(=O)n1C1CCCCC1
11,5% (inactive),COc1ccc(N2CCN(c3cc(=O)n(C4CCCCC4)c(=O)[nH]3)CC2)cc1
12,-24% (inactive),C=CCn1c(N2CCN(c3cccc(C(F)(F)F)c3)CC2)cc(=O)n(C2CCCCC2)c1=O
13,-49% (inactive),O=c1cc(N2CCN(c3ccc(F)cc3F)CC2)[nH]c(=O)n1C1CCCCC1
14,27%,CCn1c(=O)cc(N2CCN(Cc3ccccc3)CC2)[nH]c1=O
15,-5% (inactive),CC1CCN(c2cc(=O)n(C3CCCCC3)c(=O)[nH]2)CC1
16,19% (inactive),CCOC(=O)N1CCN(c2cc(=O)n(C3CCCCC3)c(=O)[nH]2)CC1
17,6% (inactive),COC(=O)C1CCN(c2cc(=O)n(C3CCCCC3)c(=O)[nH]2)CC1

# Continued, compound first:
row,Compound,inhibition
1,N#CCn1c(N2CCN(c3cccc(C(F)(F)F)c3)CC2)cc(=O)n(C2CCCCC2)c1=O,4% (inactive)
2,CCN1CCN(c2cc(=O)n(C3CCCCC3)c(=O)[nH]2)CC1,5% (inactive)
3,CCn1c(=O)cc(N2CCN(c3ccc(F)cc3)CC2)[nH]c1=O,10% (inactive)
4,O=c1cc(N2CCN(c3cccc(Br)c3)CC2)[nH]c(=O)n1C1CCCCC1,-23% (inactive)
5,O=c1cc(N2CCN(c3ccccc3C(F)(F)F)CC2)[nH]c(=O)n1C1CCCCC1,5% (inactive)
6,O=c1cc(N2CCN(c3nccc4occc34)CC2)[nH]c(=O)n1C1CCCCC1,-14% (inactive)
7,C=CCN1CCN(c2cc(=O)n(C3CCCCC3)c(=O)[nH]2)CC1,-13% (inactive)
8,O=C(c1ccco1)N1CCN(c2cc(=O)n(C3CCCCC3)c(=O)[nH]2)CC1,6% (inactive)
9,Cn1c(=O)cc(N2CCN(c3cccc(Cl)c3)CC2)[nH]c1=O,-2% (inactive)
10,O=c1cc(N2CCCCC2)[nH]c(=O)n1C1CCCCC1,23% (inactive)
11,CC(C)Cn1c(=O)cc(N2CCN(c3cccc(C(F)(F)F)c3)CC2)[nH]c1=O,-95% (inactive)
12,O=c1cc(N2CCN(C3CCCCC3)CC2)[nH]c(=O)n1C1CCCCC1,9% (inactive)
13,O=c1cc(N2CCN(c3ccccc3)CC2)[nH]c(=O)n1C1CCCCC1,-3% (inactive)
14,O=c1cc(N2CCN(Cc3ccc(Cl)cc3)CC2)[nH]c(=O)n1C1CCCCC1,-4% (inactive)
15,CC1CCN(c2cc(=O)n(Cc3ccc(F)cc3)c(=O)[nH]2)CC1,0% (inactive)
16,O=c1cc(N2CCN(c3cccc(C(F)(F)F)c3)CC2)[nH]c(=O)n1C1CCCCC1,-1% (inactive)
17,O=c1cc(N2CCN(Cc3ccc4c(c3)OCO4)CC2)[nH]c(=O)n1C1CCCCC1,24%
18,O=c1cc(N2CCN(c3nc(-c4ccccc4)ns3)CC2)[nH]c(=O)n1C1CCCCC1,1% (inactive)
19,C=CCn1c(=O)cc(N2CCN(c3cccc(C(F)(F)F)c3)CC2)[nH]c1=O,-164% (inactive)
20,O=c1cc(N2CCN(c3cccc(Cl)c3Cl)CC2)[nH]c(=O)n1C1CCCCC1,3% (inactive)
21,O=c1cc(N2CCN(c3cc(Cl)cc(Cl)c3)CC2)[nH]c(=O)n1C1CCCCC1,-9% (inactive)
22,O=c1cc(N2CCC(Cc3ccccc3)CC2)[nH]c(=O)n1C1CCCCC1,9% (inactive)
23,O=c1cc(N2CCN(c3cccc(Cl)c3)CC2)[nH]c(=O)n1C1CCCCC1,5% (inactive)
24,O=c1cc(N2CCN(c3cccc(F)c3)CC2)[nH]c(=O)n1C1CCCCC1,-112% (inactive)
25,O=c1cc(N2CCN(c3ccnc4cc(Cl)ccc34)CC2)[nH]c(=O)n1C1CCCCC1,11% (inactive)
